Drawing on ChEMBL document CHEMBL4339222, “Covalent Inhibitors of Plasmodium falciparum Glyceraldehyde 3-Phosphate Dehydrogenase with Antimalarial Activity in Vitro” (ACS Med Chem Lett, 2019), this text covers IC50, Ratio and selectivity ratio for 14 molecules.

Series [1] concerns Plasmodium falciparum. As to the kind of experiment: Antimalarial activity against CQ-susceptible Plasmodium falciparum D10 infected in human type A-positive red blood cells assessed as inhibition of parasite growth incubated for 72 hrs by spectrophotometry based parasite lactate dehydrogenase assay. Format: functional, organism-based. The essentials: (§1)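 pLDH assay on P. falciparum D10 and W2 blood-stage cultures exposed to compound for 72 h; chloroquine run as control. IC50 values are the mean of three separate experiments, each done in duplicate, with SD.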

Series [2] deals with Plasmodium falciparum. Description: Inhibition of recombinant His-tagged Plasmodium falciparum GAPDH expressed in Escherichia coli assessed as reduction in NADH formation by measuring Kinact/Ki ratio in presence of NAD+, DL-glyceraldehyde 3-phosphate and GAPDH by spectrophotometry based Ferdinand assay.
The test system of series [3] is Plasmodium falciparum. Description: Antimalarial activity against CQ-resistant Plasmodium falciparum W2 infected in human type A-positive red blood cells assessed as inhibition of parasite growth incubated for 72 hrs by spectrophotometry based parasite lactate dehydrogenase assay. The format is functional, organism-based. The essentials: as §1
Series [4] concerns HMEC-1. As to the kind of experiment: Cytotoxicity in human HMEC1 cells assessed as reduction in cell viability incubated for 72 hrs by MTT assay. The format is cell-based. The settings on record: HMEC-1, 72 h. The essentials: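 Human endothelial HMEC-1 cells exposed to compound for 72 h, then viability read by MTT (tetrazolium reduction) assay. Values are the mean ± SD of three separate experiments, each run in duplicate.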
(In general: Formazan colour is commonly taken as a measure of viable cells.)

Series [5] can be described thus: Selectivity index, ratio of IC50 for human HMEC1 cells to IC50 for antimalarial activity against CQ-susceptible Plasmodium falciparum D10 infected in human type A-positive red blood cells. The format is toxicity. The conditions noted are these: read-out: Ratio IC50. The essentials:
(§2)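 SI taken as HMEC-1 IC50 divided by antiplasmodial IC50. […] Each value is the mean of three experiments done in duplicate, with SD.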

Series [6] in a line: Selectivity index, ratio of IC50 for human HMEC1 cells to IC50 for antimalarial activity against CQ-resistant Plasmodium falciparum W2 infected in human type A-positive red blood cells. Format: toxicity. The settings on record: read-out: Ratio IC50. The essentials:
as §2

Where [7] appears, read: Plasmodium falciparum, D10, 72 h, read-out: IC50.
[8] abbreviates: Plasmodium falciparum, W2, 72 h, read-out: IC50.

Active and inactive are the calls of the source. No cut-off for these calls is given here. Some results are limits rather than exact numbers.

On to `N[C@H](C(=O)NCc1ccc([N+](=O)[O-])cc1)[C@@H]1CC(Br)=NO1`, for which the IC50 amounted to 790 nM in series [1] (setting [7]), 720 nM in series [3] (setting [8]) and 36100 nM in series [4]. In addition, the Ratio in series [2] is 1.9 s⁻¹ M⁻¹. For the same molecule, the selectivity ratio was determined as 45.7 in series [5] and 50.1 in series [6].
For the molecule `CCN(CC)CCCC(C)Nc1ccnc2cc(Cl)ccc12` (configuration not stated) [CHLOROQUINE], the IC50 in series [4] is above 40000 nM.
As for `N[C@H](C(=O)NCCc1ccccc1)[C@@H]1CC(Br)=NO1`, the IC50 in series [1] (setting [7]) was 280 nM; in series [3] (setting [8]) it was 250 nM; in series [4], above 100000 nM. Besides, in series [2], the Ratio worked out at 0.4 s⁻¹ M⁻¹. Moreover, the selectivity ratio is above 357 in series [5] and above 400 in series [6].
On to `N[C@H](C(=O)O)[C@@H]1CC(Br)=NO1`, for which the values for the IC50 in series [1] (setting [7]), in series [3] (setting [8]) and in series [4] were 350 nM, 340 nM and 19700 nM, respectively. Moreover, the Ratio in series [2] stood at 0.7 s⁻¹ M⁻¹. The results for the selectivity ratio in series [5] and in series [6] were 56.3 and 57.9, respectively.
In the case of `COc1ccc(CNC(=O)[C@@H](N)[C@@H]2CC(Br)=NO2)cc1`, in series [2], the Ratio result is “inactive”.
Consider `N[C@H](C(=O)NCc1ccc(F)cc1)[C@@H]1CC(Br)=NO1`, for which the Ratio entry in series [2] is “inactive”.
Turning to `N[C@H](CS(=O)(=O)Cc1ccccc1)[C@H]1CC(Br)=NO1`, the IC50 result in series [1] and in series [3] was “Not Active” each time. Also, in series [2], the Ratio was 1.6 s⁻¹ M⁻¹.
With `N[C@H](C(=O)OCc1ccccc1)[C@@H]1CC(Br)=NO1`, the IC50 in series [1] (setting [7]) was 370 nM; in series [3] (setting [8]), 260 nM; in series [4] it was above 65000 nM. Also, the Ratio in series [2] worked out at 6.6 s⁻¹ M⁻¹. Further, the selectivity ratio in series [5] is above 176; in series [6] it was above 250.
As to `N[C@H](COCc1ccccc1)[C@@H]1CC(Br)=NO1`, the IC50 result in series [1] and in series [3] was “Not Active” in each case. Further, the Ratio in series [2] came to 2.6 s⁻¹ M⁻¹.
Take `COC(=O)[C@@H](N)[C@@H]1CC(Br)=NO1`: the values for the half-maximal inhibitory concentration (IC50) in series [1] (setting [7]), in series [3] (setting [8]) and in series [4] were 790 nM, 880 nM and 34800 nM, respectively. Moreover, in series [2], the Ratio stood at 10.7 s⁻¹ M⁻¹. Also, the selectivity ratio in series [5] came out at 44; in series [6], 39.5.
`N[C@H](CSCc1ccccc1)[C@H]1CC(Br)=NO1`: the IC50 result in series [1] and in series [3] was “Not Active” each time. The Ratio in series [2] is 0.2 s⁻¹ M⁻¹.
As for `N[C@H](CS(=O)(=O)Cc1ccccc1)[C@@H]1CC(Br)=NO1`, the Ratio entry in series [2] is “inactive”.
`N[C@H](C(=O)NCc1ccccc1)[C@@H]1CC(Br)=NO1`: the values for the IC50 in series [1] (setting [7]), in series [3] (setting [8]) and in series [4] were 360 nM, 480 nM and 14900 nM, respectively. The Ratio in series [2] amounted to 0.6 s⁻¹ M⁻¹. Also, the selectivity ratio in series [5] turned out to be 41.4; in series [6] it was 31.
Turning to `N[C@H](CSCc1ccccc1)[C@@H]1CC(Br)=NO1`, the IC50 entry in series [1] and in series [3] was “Not Active” throughout. Moreover, in series [2], the Ratio came to 1.6 s⁻¹ M⁻¹.

What is called IC50 is the concentration that inhibits the measured activity by half.
